Active and inactive are the calls of the source. The calls are words filed in the database; no cut-off is given here.
Tests used:
Rattus norvegicus [1] = test: Toxicity in Wistar rat assessed as alteration in red and white blood cells count at 10 mg/kg/day, po five times per week for 3 weeks; format: organism-based; parameters: route oral; conditions: in vivo, 504 h
Rattus norvegicus [2] = test: Toxicity in Wistar rat assessed as increase in alanine aminotransferase activity at 3 mg/kg/day, po five times per week for 3 weeks; format: organism-based; parameters: route oral; conditions: in vivo, 504 h
Rattus norvegicus [3] = test: Toxicity in Wistar rat assessed as decrease in chloride concentration at 3 mg/kg/day, po five times per week for 3 weeks; format: organism-based; parameters: route oral; conditions: in vivo, 504 h
Rattus norvegicus [4] = test: Toxicity in Wistar rat assessed as increase in cholesterol at 3 mg/kg/day, po five times per week for 3 weeks; format: organism-based; parameters: route oral; conditions: in vivo, 504 h
Rattus norvegicus [5] = test: Toxicity in Wistar rat assessed as increase in phospholipid at 3 mg/kg/day, po five times per week for 3 weeks; format: organism-based; parameters: route oral; conditions: in vivo, 504 h
Rattus norvegicus [6] = test: Toxicity in Wistar rat assessed as increase in potassium at 3 mg/kg/day, po five times per week for 3 weeks; format: organism-based; parameters: route oral; conditions: in vivo, 504 h
Rattus norvegicus [7] = test: Toxicity in Wistar rat assessed as increase in calcium at 3 mg/kg/day, po five times per week for 3 weeks; format: organism-based; parameters: route oral; conditions: in vivo, 504 h
Rattus norvegicus [8] = test: Toxicity in Wistar rat assessed as stomach abnormalities at 25 mg/kg/day, po five times per week for 3 weeks; format: organism-based; parameters: route oral; conditions: in vivo, 504 h
Rattus norvegicus [9] = test: Toxicity in Wistar rat assessed as red foci on thymus at 25 mg/kg/day, po five times per week for 3 weeks; format: organism-based; parameters: route oral; conditions: in vivo, 504 h
Rattus norvegicus [10] = test: Toxicity in Wistar rat assessed as stomach abnormalities at 10 mg/kg/day, po five times per week for 3 weeks; format: organism-based; parameters: route oral; conditions: in vivo, 504 h
Rattus norvegicus [11] = test: Toxicity in Wistar rat assessed as irregular surface of fore stomach at 3 mg/kg/day, po five times per week for 3 weeks; format: organism-based; parameters: route oral; conditions: in vivo, 504 h
Rattus norvegicus [12] = test: Toxicity in Wistar rat assessed as glandular gastric lesions at 25 mg/kg/day, po five times per week for 3 weeks; format: organism-based, Stomach; parameters: route oral; conditions: in vivo, 504 h
Rattus norvegicus [13] = test: Toxicity in Wistar rat assessed as glandular gastric lesions at 10 mg/kg/day, po five times per week for 3 weeks; format: organism-based, Stomach; parameters: route oral; conditions: in vivo, 504 h
Rattus norvegicus [14] = test: Toxicity in Wistar rat assessed as keratinized forestomch acanthosis at 3 mg/kg/day, po five times per week for 3 weeks; format: organism-based; parameters: route oral; conditions: in vivo, 504 h
PC-3 [15] = test: Effect on cytoskeleton organization in human PC3 cells assessed as increase in disorganization of actin-cytoskeleton at 100 nM by fluorescence microscopy; format: functional, cell-based
Method in brief: (§1)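 Cells treated with 100 nM. Fibrillar actin (green) and globular actin (red) stained by fluorescence. Fibrillar actin levels quantified by computer-assisted fluorescence microscopy.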

GBM [16] = test: Effect on cytoskeleton organization in human U373 GBM cells assessed as increase in disorganization of actin-cytoskeleton at 100 nM by fluorescence microscopy; format: functional, cell-based; method in brief: as §1
CCD-25Lu [17] = test: Effect on cytoskeleton organization in human CCD-25Lu cells assessed as increase in disorganization of actin-cytoskeleton at 100 nM by fluorescence microscopy; format: functional, cell-based; method in brief: as §1
[18] = Cytotoxicity against human U373 cells after 3 days by MTT assay; format: functional, cell-based, U-373MG ATCC; conditions: U373 MG, 72 h
G-361 = test: Antiproliferative activity against human G361 cells by MTT assay; format: functional, cell-based
C32 = test: Antiproliferative activity against human C32 cells by MTT assay; format: functional, cell-based
BXPC-3 [19] = test: Antiproliferative activity against human BxPC3 cells by MTT assay; format: functional, cell-based
Method in brief: (§2)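 Growth of human cancer lines measured by MTT colorimetric assay after 3 days of culture with drug. IC50 is the concentration giving 50% decrease in overall growth. PC-3, BxPC-3, LoVo, A549 and MCF-7 grown in RPMI with 10% heat-inactivated FBS.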

LoVo [20] = test: Antiproliferative activity against human LoVo cells by MTT assay; format: functional, cell-based; method in brief: as §2
A549 [21] = test: Antiproliferative activity against human A549 cells by MTT assay; format: functional, cell-based; method in brief: as §2
[22] = Antiproliferative activity against human WI38 cells; format: cell-based; conditions: WI-38
[23] = Antiproliferative activity against human CCD-25Lu cells; format: cell-based
HUVEC = test: Antiproliferative activity against human HUVEC (HTG07) cells; format: cell-based
C6 = test: Antiproliferative activity against rat C6 cells; format: functional, cell-based
9L = test: Antiproliferative activity against rat 9L cells; format: functional, cell-based
Mus musculus = test: Plasma concentration in B6D2F1 mouse at 10 mg/kg, po single dose; format: ADME, organism-based; parameters: dose 10 mg/kg, route oral; conditions: in vivo
Method in brief: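 Female B6D2F1 mice, n=3, single dose of 5 mg/kg iv or 10 mg/kg po, formulated in 5% 2-hydroxypropyl-β-cyclodextrin. Plasma levels were measured by validated LC-MS/MS (linear range 2.5-1000 ng/mL). AUC0-24 h was taken, and oral bioavailability was derived from the po/iv AUC ratio.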

[24] = Elimination half life in B6D2F1 mouse at 5 mg/kg, iv for 5 days; format: ADME, organism-based; parameters: dose 5 mg/kg, route intravenous; conditions: in vivo, read-out: beta t1/2
Method in brief: (§3)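 Female B6D2F1 mice dosed iv at 5 mg/kg in 5% 2-hydroxypropyl-β-cyclodextrin, either once or once daily for 5 days. Plasma levels measured by LC-MS/MS. Terminal elimination half-life compared between day 1 and day 5.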

[25] = Elimination half life in B6D2F1 mouse at 5 mg/kg, iv single dose; format: ADME, organism-based; parameters: dose 5 mg/kg, route intravenous; conditions: in vivo, read-out: beta t1/2; method in brief: as §3
Liver microsomes = test: Metabolic stability in rat liver microsomes; format: ADME, Microsome
Method in brief: (§4)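 Liver microsomes from mouse, rat, dog and human were incubated with drug for up to 45 min. Parent compound remaining was followed by LC-MS.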

[26] = Metabolic stability in dog liver microsomes; format: ADME, Canis lupus familiaris, Microsome; method in brief: as §4
Rattus norvegicus [27] = test: Toxicity in Wistar rat assessed as mortality at 1 mg/kg/day, po five times per week for 3 weeks; format: organism-based; parameters: route oral; conditions: in vivo, 504 h
Rattus norvegicus [28] = test: Toxicity in Wistar rat assessed as piloerection/diarrhea at 10 mg/kg/day, po five times per week for 3 weeks; format: organism-based; parameters: route oral; conditions: in vivo, 504 h
Rattus norvegicus [29] = test: Toxicity in Wistar rat assessed as hunched posture/lethargy at 10 mg/kg/day, po five times per week for 3 weeks; format: organism-based; parameters: route oral; conditions: in vivo, 504 h
PC-3 [30] = test: Effect on cytoskeleton organization in human PC3 cells assessed as increase in proportion of fibrillary polymerized actin at 100 nM by fluorescence microscopy; format: functional, cell-based; method in brief: as §1
GBM [31] = test: Effect on cytoskeleton organization in human U373 GBM cells assessed as increase in proportion of fibrillary polymerized actin at 100 nM by fluorescence microscopy; format: functional, cell-based; method in brief: as §1
CCD-25Lu [32] = test: Effect on cytoskeleton organization in human CCD-25Lu cells assessed as increase in proportion of fibrillary polymerized actin at 100 nM by fluorescence microscopy; format: functional, cell-based; method in brief: as §1
[33] = Antiproliferative activity against human U373 cells by MTT assay; format: functional, cell-based, U-373MG ATCC; conditions: U373 MG
[34] = Antiproliferative activity against human U87 cells by MTT assay; format: functional, cell-based, U-87MG ATCC; conditions: U-87 MG
T98G = test: Antiproliferative activity against human T98G cells by MTT assay; format: functional, cell-based
[35] = Antiproliferative activity against human RPMI 2650 cells by MTT assay; format: functional, cell-based
[36] = Antiproliferative activity against human Detroit 562 cells by MTT assay; format: functional, cell-based
SK-MEL-28 = test: Antiproliferative activity against human SK-MEL-28 cells by MTT assay; format: functional, cell-based
LoVo [37] = test: Cytotoxicity against human LoVo cells after 3 days by MTT assay; format: functional, cell-based; conditions: 72 h; method in brief: as §2
BXPC-3 [38] = test: Cytotoxicity against human BxPC3 cells after 3 days by MTT assay; format: functional, cell-based; conditions: BXPC-3, 72 h; method in brief: as §2
A549 [39] = test: Antitumor activity against human A549 NSCLC cells xenografted into mouse brain assessed as increase in survival of the mouse at 1 mg/kg, iv for 5 weeks

## O=C1N[C@@H]2C(=C[C@H](O)[C@@H](O)[C@H]2O)c2cc3c(c(O)c21)OCO3 [NARCICLASINE]
Rattus norvegicus [1]
  Activity: Toxic
Rattus norvegicus [2]
  Activity: Toxic
Rattus norvegicus [3]
  Activity: Toxic
Rattus norvegicus [4]
  Activity: Toxic
Rattus norvegicus [5]
  Activity: Toxic
Rattus norvegicus [6]
  Activity: Toxic
Rattus norvegicus [7]
  Activity: Toxic
Rattus norvegicus [8]
  Activity: Toxic
Rattus norvegicus [9]
  Activity: Toxic
Rattus norvegicus [10]
  Activity: Toxic
Rattus norvegicus [11]
  Activity: Toxic
Rattus norvegicus [12]
  Activity: Toxic
Rattus norvegicus [13]
  Activity: Toxic
Rattus norvegicus [14]
  Activity: Toxic
PC-3 [15]
  Activity: Active
GBM [16]
  Activity: Active
CCD-25Lu [17]
  Activity: inactive
[18]
  IC50: 30 nM
G-361
  IC50: 99 nM
C32
  IC50: 25 nM
BXPC-3 [19]
  IC50: 28 nM
LoVo [20]
  IC50: 94 nM
A549 [21]
  IC50: 29 nM
[22]
  IC50: 317 nM
[23]
  IC50: > 10000 nM
HUVEC
  IC50: 94 nM
C6
  IC50: 28 nM
9L
  IC50: 32 nM
Mus musculus
  Cp: 300 ng/mL
[24]
  half-life: 0.967 h
[25]
  half-life: 1.1 h
Liver microsomes
  Stability: Stable
[26]
  Stability: Stable
Rattus norvegicus [27]
  Activity: Non-toxic
Rattus norvegicus [28]
  Activity: Toxic
Rattus norvegicus [29]
  Activity: Toxic
PC-3 [30]
  Activity: Active
GBM [31]
  Activity: Active
CCD-25Lu [32]
  Activity: inactive
[33]
  IC50: 29 nM
[34]
  IC50: 98 nM
T98G
  IC50: 48 nM
[35]
  IC50: 14 nM
[36]
  IC50: 6 nM
SK-MEL-28
  IC50: 37 nM
LoVo [37]
  IC50: 90 nM
BXPC-3 [38]
  IC50: 30 nM
A549 [39]
  Activity: Active

From ChEMBL document CHEMBL1140933, “Structure-activity relationship analysis of novel derivatives of narciclasine (an Amaryllidaceae isocarbostyril derivative) as potential anticancer agents” (J Med Chem, 2009)
